Test results taken from ChEMBL document CHEMBL3102698, “New highly toxic bile acids derived from deoxycholic acid, chenodeoxycholic acid and lithocholic acid” (Bioorg Med Chem, 2014).
The source made the active and inactive calls. No cut-off for these calls is given here.

Experiments:
[1] = Cytotoxicity against human HT1080 cells assessed as cell viability after 24 hrs by MTT assay; type: functional, cell-based; conditions: HT-1080, 24 h
Procedure, shortened: (§1)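 Cells grown to 70% confluence (Caco-2 seeded 8 × 10^3/well, HT1080 12 × 10^4/well), serum-starved 1 h, then exposed 24 h serum-free to 0.1-1000 µM (DMSO ≤0.5%). MTT 0.5 mg/mL added for 3 h at 37 °C; formazan dissolved in DMSO, OD read at 540 nm. Viability taken as % of untreated OD. IC50 fitted from eight concentration levels, at least three experiments in triplicate.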

Caco-2 [2] = assay: Cytotoxicity against human Caco2 cells assessed as cell viability after 24 hrs by MTT assay; type: functional, cell-based; conditions: Caco-2, 24 h; procedure, shortened: as §1
Caco-2 [3] = assay: Induction of ROS production in human Caco2 cells at 10 uM after 0.5 to 24 hrs by 2',7'-dichlorfluorescein-diacetate staining-based fluorescence assay; type: functional, cell-based
Procedure, shortened: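 Caco-2 at 70-80% confluence exposed in serum-free medium for 30 min or 24 h (compounds 10 µM, natural bile acids 100 µM). Medium then replaced with 100 µM 2',7'-dichlorofluorescein diacetate for 30 min at 37 °C, cells washed with PBS, fluorescence read at ex 490/em 530 nm. Signal expressed relative to vehicle and corrected for MTT viability; n = 3.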

Caco-2 [4] = assay: Cytotoxicity against human Caco2 cells assessed as cell viability at 10 uM after 24 hrs by MTT assay in presence of antioxidant N-acetyl cysteine; type: functional, cell-based
Procedure, shortened: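 MTT viability run on Caco-2 with and without 1 mM N-acetyl cysteine co-incubation. Compounds at 10 µM, natural bile acids at 100 µM, 24 h serum-free after 1 h serum starvation. MTT 0.5 mg/mL for 3 h at 37 °C, then DMSO solubilisation and OD at 540 nm, expressed as % of untreated; n = 3.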

[5] = Cytotoxicity against human HET-1A cells; type: cell-based
HT-1080 [6] = assay: Induction of apoptosis in human HT1080 cells at 3.125 to 100 uM after 24 hrs by annexin V-FITC/propidium iodide staining-based flow cytometric analysis; type: functional, cell-based
Procedure, shortened: (§2)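 Caco-2 or HT1080 grown to 80% confluence, then treated 24 h in serum-free medium (vehicle controls run in parallel) at seven concentrations. Cells collected, washed and resuspended in binding buffer, stained with annexin V-FITC plus propidium iodide for 15 min at rt in the dark, and analysed within 5 min. Quadrants scored: annexin+/PI− early apoptotic, double-positive late apoptotic, PI+ only dead.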

Caco-2 [7] = assay: Induction of apoptosis in human Caco2 cells at 3.125 to 100 uM after 24 hrs by annexin V-FITC/propidium iodide staining-based flow cytometric analysis; type: functional, cell-based; procedure, shortened: as §2
HT-1080 [8] = assay: Induction of necrosis in human HT1080 cells at 3.125 to 100 uM after 24 hrs by annexin V-FITC/propidium iodide staining-based flow cytometric analysis; type: functional, cell-based; procedure, shortened: as §2
Caco-2 [9] = assay: Cytotoxicity against human Caco2 cells assessed as cell viability at 100 uM after 24 hrs by MTT assay in presence of antioxidant N-acetyl cysteine; type: functional, cell-based
Procedure, shortened: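 Caco-2 grown to 70% confluence, serum-starved 1 h, then treated 24 h serum-free with compound plus 1 mM NAC; DMSO vehicle at most 0.5%. MTT 0.5 mg/mL for 3 h at 37 °C, formazan dissolved in DMSO, OD 540 nm. Viability expressed as % of untreated cells; n = 3.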

Caco-2 [10] = assay: Induction of necrosis in human Caco2 cells at 50 to 100 uM after 24 hrs by annexin V-FITC/propidium iodide staining-based flow cytometric analysis; type: functional, cell-based
Procedure, shortened: (§3)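 Cells grown to 80% confluence, exposed 24 h in serum-free medium, with vehicle-only controls. Harvested cells washed and resuspended in binding buffer, then stained with annexin V-FITC and propidium iodide 15 min at rt in the dark. Read by flow cytometry within 5 min. Annexin V−/PI+ cells scored necrotic and annexin V+ cells apoptotic; quadrant percentages reported.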

HT-1080 [11] = assay: Induction of necrosis in human HT1080 cells at 50 to 100 uM after 24 hrs by annexin V-FITC/propidium iodide staining-based flow cytometric analysis; type: functional, cell-based; procedure, shortened: as §3
Caco-2 [12] = assay: Induction of necrosis in human Caco2 cells up to 500 uM after 24 hrs by annexin V-FITC/propidium iodide staining-based flow cytometric analysis; type: functional, cell-based; procedure, shortened: as §3
HT-1080 [13] = assay: Induction of necrosis in human HT1080 cells up to 500 uM after 24 hrs by annexin V-FITC/propidium iodide staining-based flow cytometric analysis; type: functional, cell-based; procedure, shortened: as §3
Caco-2 [14] = assay: Cytotoxicity against human Caco2 cells assessed as cell viability at 50 uM after 24 hrs by MTT assay relative to control; type: functional; conditions: Caco-2, 24 h, read-out: Activity

Structure (SMILES) | IC50 [1] | IC50 (Caco-2 [2]) | further results
C[C@H](CCC(=O)NC1CC1)[C@H]1CC[C@H]2[C@@H]3CC[C@@H]4C[C@@H](N=[N+]=[N-])CC[C@]4(C)[C@H]3CC[C@]12C | > 100 µM | > 100 µM | –
C[C@H](CCC(N)=O)[C@H]1CC[C@H]2[C@@H]3[C@H](O)C[C@@H]4C[C@@H](N=[N+]=[N-])CC[C@]4(C)[C@H]3CC[C@]12C | 6.9 µM | 9.8 µM | Activity (Caco-2 [3]): Active; Activity (Caco-2 [4]): inactive
C[C@H](CCC(=O)O)[C@H]1CC[C@H]2[C@@H]3CC[C@@H]4C[C@@H](N=[N+]=[N-])CC[C@]4(C)[C@H]3C[C@H](O)[C@]12C | – | – | EC50 [5]: 97 µM
C[C@H](CCC(=O)NCc1ccccc1)[C@H]1CC[C@H]2[C@@H]3CC[C@@H]4C[C@@H](N=[N+]=[N-])CC[C@]4(C)[C@H]3CC[C@]12C | > 100 µM | > 100 µM | –
CC(=O)O[C@@H]1C[C@@H]2C[C@@H](N=[N+]=[N-])CC[C@]2(C)[C@H]2CC[C@]3(C)[C@@H]([C@H](C)CCC(=O)O)CC[C@H]3[C@H]12 | – | 15.6 µM | –
C[C@H](CCC(=O)O)[C@H]1CC[C@H]2[C@@H]3[C@H](O)C[C@@H]4C[C@H](N=[N+]=[N-])CC[C@]4(C)[C@H]3CC[C@]12C | 26.2 µM | 43.7 µM | –
CCCNC(=O)CC[C@@H](C)[C@H]1CC[C@H]2[C@@H]3CC[C@@H]4C[C@@H](N=[N+]=[N-])CC[C@]4(C)[C@H]3CC[C@]12C | > 200 µM | > 1000 µM | –
C[C@H](CCC(N)=O)[C@H]1CC[C@H]2[C@@H]3CC[C@@H]4C[C@@H](N=[N+]=[N-])CC[C@]4(C)[C@H]3C[C@H](O)[C@]12C | 3.6 µM | 10.7 µM | –
C[C@H](CCC(=O)O)[C@H]1CC[C@H]2C3=CC[C@@H]4C[C@H](O)CC[C@]4(C)[C@H]3CC[C@]12C | – | > 100 µM | –
C[C@H](CCC(=O)O)[C@H]1CC[C@H]2[C@@H]3CC[C@@H]4C[C@@H](N=[N+]=[N-])CC[C@]4(C)[C@H]3CC[C@]12C | 21.3 µM | > 250 µM | Activity (HT-1080 [6]): Active; Activity (Caco-2 [7]): Active
C[C@H](CCC(=O)NC1CCCCC1)[C@H]1CC[C@H]2[C@@H]3CC[C@@H]4C[C@@H](N=[N+]=[N-])CC[C@]4(C)[C@H]3C[C@H](O)[C@]12C | > 100 µM | > 1000 µM | –
CC(=O)O[C@@H]1C[C@@H]2C[C@@H](N=[N+]=[N-])CC[C@]2(C)[C@H]2CC[C@]3(C)[C@@H]([C@H](C)CCC(N)=O)CC[C@H]3[C@H]12 | – | 5.5 µM | –
C[C@H](CCC(N)=O)[C@H]1CC[C@H]2[C@@H]3CC[C@@H]4C[C@@H](N=[N+]=[N-])CC[C@]4(C)[C@H]3CC[C@]12C | 13.1 µM | > 500 µM | Activity (HT-1080 [8]): Active
C[C@H](CCC(=O)NC1CC1)[C@H]1CC[C@H]2[C@@H]3CC[C@@H]4C[C@@H](N=[N+]=[N-])CC[C@]4(C)[C@H]3C[C@H](O)[C@]12C | 1.9 µM | 6.3 µM | Activity (HT-1080 [6]): Active; Activity (Caco-2 [4]): inactive
CC(=O)O[C@@H]1C[C@@H]2C[C@@H](N=[N+]=[N-])CC[C@]2(C)[C@H]2CC[C@]3(C)[C@@H]([C@H](C)CCC(=O)NC4CC4)CC[C@H]3[C@H]12 | – | 6.2 µM | –
C[C@H](CCC(=O)NC1CC1)[C@H]1CC[C@H]2C3=CC[C@@H]4C[C@H](O)CC[C@]4(C)[C@H]3CC[C@]12C | – | 9.5 µM | –
C[C@H](CCC(=O)NC1CC1)[C@H]1CC[C@H]2[C@@H]3[C@H](O)C[C@@H]4C[C@@H](N=[N+]=[N-])CC[C@]4(C)[C@H]3CC[C@]12C | 3.2 µM | 7.6 µM | Activity (Caco-2 [3]): Active; Activity (Caco-2 [4]): inactive
C[C@H](CCC(N)=O)[C@H]1CC[C@H]2[C@@H]3CC[C@@H]4C[C@H](O)CC[C@]4(C)[C@H]3C[C@H](O)[C@]12C | – | – | EC50 [5]: 39 µM
C[C@H](CCC(=O)O)[C@H]1CC[C@H]2[C@@H]3[C@@H](O)C[C@@H]4C[C@H](O)CC[C@]4(C)[C@H]3CC[C@]12C | – | – | Activity (Caco-2 [9]): inactive
C[C@H](CCC(=O)NC1CCCCC1)[C@H]1CC[C@H]2[C@@H]3CC[C@@H]4C[C@@H](N=[N+]=[N-])CC[C@]4(C)[C@H]3CC[C@]12C | > 1000 µM | > 1000 µM | –
C[C@H](CCC(=O)NCc1ccccc1)[C@H]1CC[C@H]2[C@@H]3CC[C@@H]4C[C@@H](N=[N+]=[N-])CC[C@]4(C)[C@H]3C[C@H](O)[C@]12C | > 500 µM | > 1000 µM | Activity (Caco-2 [3]): Active
C[C@H](CCC(N)=O)[C@H]1CC[C@H]2C3=CC[C@@H]4C[C@H](O)CC[C@]4(C)[C@H]3CC[C@]12C | – | > 100 µM | –
C[C@H](CCC(=O)O)[C@H]1CC[C@H]2[C@@H]3CC[C@@H]4C[C@H](O)CC[C@]4(C)[C@H]3CC[C@]12C [LITHOCHOLIC ACID] | 23 µM | 56 µM | Activity (Caco-2 [10]): Active; Activity (HT-1080 [11]): Active; Activity (Caco-2 [9]): inactive
C[C@H](CCC(=O)O)[C@H]1CC[C@H]2[C@@H]3[C@H](O)C[C@@H]4C[C@H](O)CC[C@]4(C)[C@H]3CC[C@]12C [CHENODIOL] | 130 µM | 106 µM | Activity (Caco-2 [12]): inactive; Activity (HT-1080 [13]): inactive
C[C@H](CCC(=O)NC1CC1)[C@H]1CC[C@H]2[C@@H]3CC[C@@H]4C[C@H](N=[N+]=[N-])CC[C@]4(C)[C@H]3C[C@H](O)[C@]12C | 5.7 µM | 2.3 µM | Activity (Caco-2 [4]): inactive
C[C@H](CCC(=O)O)[C@H]1CC[C@H]2[C@@H]3[C@H](O)C[C@@H]4C[C@@H](N=[N+]=[N-])CC[C@]4(C)[C@H]3CC[C@]12C | 23.6 µM | 40.3 µM | –
CCCNC(=O)CC[C@@H](C)[C@H]1CC[C@H]2[C@@H]3CC[C@@H]4C[C@@H](N=[N+]=[N-])CC[C@]4(C)[C@H]3C[C@H](O)[C@]12C | 6.3 µM | – | viability at 50 µM (Caco-2 [14]): 60%; Activity (Caco-2 [3]): Active
C[C@H](CCC(N)=O)[C@H]1CC[C@H]2[C@@H]3CC[C@@H]4C[C@H](N=[N+]=[N-])CC[C@]4(C)[C@H]3C[C@H](O)[C@]12C | 10 µM | 12.6 µM | Activity (Caco-2 [3]): Active; Activity (Caco-2 [4]): inactive
